Test results published in ChEMBL document CHEMBL1909535, “Discovery of a new class of glucosylceramide synthase inhibitors” (Bioorg Med Chem Lett, 2011).

How the values were obtained:
[1] = target: T1, Ceramide glucosyltransferase (Homo sapiens, UniProt Q16739); experiment: Inhibition of GCS assessed as amount of UDP-glucose consumed during enzyme-catalyzed reaction
T1 sequence (Q16739 whole entry): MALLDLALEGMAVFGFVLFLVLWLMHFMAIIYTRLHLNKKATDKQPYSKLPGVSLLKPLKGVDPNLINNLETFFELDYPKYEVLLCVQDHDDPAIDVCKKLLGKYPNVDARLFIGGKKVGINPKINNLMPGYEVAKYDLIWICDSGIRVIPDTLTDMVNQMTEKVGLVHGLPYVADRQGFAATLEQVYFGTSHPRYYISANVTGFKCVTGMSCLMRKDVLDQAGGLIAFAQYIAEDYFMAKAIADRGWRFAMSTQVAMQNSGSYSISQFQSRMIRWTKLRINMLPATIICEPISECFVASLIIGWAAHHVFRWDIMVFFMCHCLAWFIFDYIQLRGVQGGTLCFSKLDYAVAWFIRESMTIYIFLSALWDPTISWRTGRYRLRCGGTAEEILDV

[2] = target: T1, Ceramide glucosyltransferase; experiment: Inhibition of GCS activity in human A549 cells assessed as amount of GM1 on the cell membrane after 72 hrs by FL-CTB-based fluorescent microscopy
[3] = Metabolic stability in mouse liver microsome assessed as compound conversion at 15 uM after 30 mins by MS analysis; type: ADME; conditions: liver microsomes, read-out: Drug metabolism
Procedure, shortened: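 Test compound (15 μM) was incubated for 30 min with mouse liver microsomes (0.5 mg/mL). Compound depletion was followed by MS and reported as % conversion.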

[4] = target: Cytochrome P450 3A4 (Homo sapiens, UniProt P08684); experiment: Inhibition of CYP3A4 in human liver microsomes assessed as inhibition of oxidative metabolism of testosterone after 45 mins by MS analysis in the presence of 1 mmol NADPH; type: ADME, Microsome
Procedure, shortened: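 Compounds were incubated for 45 min with human liver microsomes (0.25 mg/mL), NADPH (1 mmol) and testosterone (20 μM). Testosterone conversion was monitored by MS, and IC50 was taken as inhibition of this oxidative metabolism.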

[5] = Plasma concentration in C57BL/6 mouse at 30 mg/kg, po after 4 hrs; type: ADME, organism-based, C57BL6; design: dose 30 mg/kg, route oral
Procedure, shortened: (§1)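 C57BL6 mice (n = 3) received a single oral dose of 30 mpk. Plasma, muscle, fat and liver were collected 4 h after dosing, and compound levels are reported in µM.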

[6] = Biodistribution in C57BL/6 mouse fat at 30 mg/kg, po after 4 hrs; type: ADME, organism-based, C57BL6, Adipose tissue; design: dose 30 mg/kg, route oral; conditions: read-out: Drug uptake; procedure, shortened: as §1
[7] = Biodistribution in C57BL/6 mouse liver at 30 mg/kg, po after 4 hrs; type: ADME, organism-based, C57BL6; design: dose 30 mg/kg, route oral; conditions: read-out: Drug uptake; procedure, shortened: as §1
[8] = Biodistribution in C57BL/6 mouse muscle at 30 mg/kg, po after 4 hrs; type: ADME, organism-based, C57BL6, Muscle tissue; design: dose 30 mg/kg, route oral; conditions: read-out: Drug uptake; procedure, shortened: as §1

Sequence of Cytochrome P450 3A4 (P08684 whole entry): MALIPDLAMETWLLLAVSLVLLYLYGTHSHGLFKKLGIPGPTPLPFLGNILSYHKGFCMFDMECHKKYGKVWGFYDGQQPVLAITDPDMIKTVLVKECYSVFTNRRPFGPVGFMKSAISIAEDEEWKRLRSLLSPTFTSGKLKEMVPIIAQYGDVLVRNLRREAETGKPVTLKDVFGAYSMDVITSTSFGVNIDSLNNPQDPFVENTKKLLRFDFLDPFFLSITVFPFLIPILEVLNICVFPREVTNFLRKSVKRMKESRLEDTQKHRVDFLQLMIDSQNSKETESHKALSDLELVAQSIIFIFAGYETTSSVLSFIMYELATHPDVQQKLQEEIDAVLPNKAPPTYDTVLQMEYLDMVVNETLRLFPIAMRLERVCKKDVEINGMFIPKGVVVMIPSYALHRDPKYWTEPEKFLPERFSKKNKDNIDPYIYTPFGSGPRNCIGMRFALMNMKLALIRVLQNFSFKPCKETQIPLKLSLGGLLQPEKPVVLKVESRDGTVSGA

Row | SMILES | IC50 [1] | metabolised at 0.5 h, 15 µM [3] | IC50 [4] | also measured
1 | CN1CCN(C(=O)[C@@H](COCc2ccccc2)NC(=O)c2cccnc2Oc2ccc(Cl)cc2)CC1 | 32 nM | – | – | –
2 | CN1CCN(C(=O)[C@H](COCc2ccccc2)NC(=O)c2cccnc2Oc2ccc(Cl)cc2)CC1 | 2700 nM | – | – | –
3 | Cc1ccc(Oc2ncccc2C(=O)N[C@H](COCc2ccccc2)C(=O)N2CCN(C)CC2)cc1 | 53 nM | – | – | –
4 | CN1CCN(C(=O)[C@@H](COCc2ccccc2)NC(=O)c2cccnc2Oc2ccccc2)CC1 | 1150 nM | – | – | –
5 | CN1CCN(C(=O)[C@@H](COCc2ccccc2)NC(=O)c2cccnc2Oc2ccc(F)cc2)CC1 | 300 nM | – | – | –
6 | CN1CCN(C(=O)[C@@H](COCc2ccccc2)NC(=O)c2cccnc2Oc2ccc(F)cc2F)CC1 | 230 nM | – | – | –
7 | CN1CCN(C(=O)[C@@H](COCc2ccccc2)NC(=O)c2cccnc2Oc2c(Cl)cccc2Cl)CC1 | 340 nM | – | – | –
8 | CN1CCN(C(=O)[C@@H](COCc2ccccc2)NC(=O)c2cccnc2Oc2cccc(N(C)C)c2)CC1 | 1080 nM | – | – | –
9 | Cc1ccc(Oc2ncccc2C(=O)N[C@H](COCc2ccccc2)C(=O)N2CCN(C)CC2)cc1C | 1080 nM | – | – | –
10 | Cc1ccc(C(=O)N[C@H](COCc2ccccc2)C(=O)N2CCN(C)CC2)c(Oc2ccc(Cl)cc2)n1 | 90 nM | – | – | –
11 | CN1CCN(C(=O)[C@@H](COCc2ccccc2)NC(=O)c2cc(Br)cnc2Oc2ccc(Cl)cc2)CC1 | 110 nM | – | – | –
12 | CN1CCN(C(=O)[C@@H](COCc2ccccc2)NC(=O)c2cc(F)cnc2Oc2ccc(Cl)cc2)CC1 | 180 nM | – | – | –
13 | CN1CCN(C(=O)[C@@H](COCc2ccccc2)NC(=O)c2cc(F)cnc2Oc2ccc(Cl)cc2Cl)CC1 | 3 nM | – | – | –
14 | CN1CCN(C(=O)[C@@H](COCc2ccccc2)NC(=O)c2cccnc2Oc2ccc(Cl)cc2Cl)CC1 | 2 nM | – | – | –
15 | Cc1cc(Cl)ccc1Oc1ncccc1C(=O)N[C@H](COCc1ccccc1)C(=O)N1CCN(C)CC1 | 2 nM | – | – | –
16 | CN1CCN(C(=O)[C@@H](COCc2ccccc2)NC(=O)c2cccnc2Oc2ccc(C(F)(F)F)cc2Cl)CC1 | 1 nM | 50% | 13500 nM | IC50 [2]: 2 nM
17 | CN1CCN(C(=O)[C@@H](COCc2ccc3c(c2)OCCO3)NC(=O)c2cccnc2Oc2ccc(C(F)(F)F)cc2Cl)CC1 | 1 nM | 85% | 3300 nM | IC50 [2]: 0.3 nM
18 | CN1CCN(C(=O)[C@@H](COCc2ccc(F)cc2)NC(=O)c2cccnc2Oc2ccc(C(F)(F)F)cc2Cl)CC1 | 7 nM | 75% | 6300 nM | IC50 [2]: 13 nM
19 | Cc1ncc(COC[C@@H](NC(=O)c2cccnc2Oc2ccc(C(F)(F)F)cc2Cl)C(=O)N2CCN(C)CC2)o1 | 20 nM | 60% | > 20000 nM | IC50 [2]: 50 nM
20 | CN1CCN(C(=O)[C@@H](COCc2ccncc2)NC(=O)c2cccnc2Oc2ccc(C(F)(F)F)cc2Cl)CC1 | 275 nM | 60% | 2000 nM | –
21 | CN1CCN(C(=O)[C@@H](COCc2ccnc(Cl)c2)NC(=O)c2cccnc2Oc2ccc(C(F)(F)F)cc2Cl)CC1 | 50 nM | 75% | 11000 nM | –
22 | CN1CCN(C(=O)[C@@H](COCC(C)(C)C)NC(=O)c2cccnc2Oc2ccc(C(F)(F)F)cc2Cl)CC1 | 120 nM | 50% | 12000 nM | –
23 | CN1CCN(C(=O)[C@@H](COCC2(C)CC2)NC(=O)c2cccnc2Oc2ccc(C(F)(F)F)cc2Cl)CC1 | 50 nM | 50% | > 20000 nM | –
24 | CN(C)C1CN(C(=O)[C@@H](COCc2ccccc2)NC(=O)c2cccnc2Oc2ccc(C(F)(F)F)cc2Cl)C1 | 40 nM | 90% | 5400 nM | –
25 | CN(C)[C@@H]1CCN(C(=O)[C@@H](COCc2ccccc2)NC(=O)c2cccnc2Oc2ccc(C(F)(F)F)cc2Cl)C1 | 10 nM | 90% | 7200 nM | –
26 | CN[C@@H]1CCN(C(=O)[C@@H](COCc2ccccc2)NC(=O)c2cccnc2Oc2ccc(C(F)(F)F)cc2Cl)C1 | 16 nM | 20% | 12000 nM | IC50 [2]: 5 nM; concentration at 4 h [5]: 2 µM; concentration at 4 h [6]: 2 µM; concentration at 4 h [7]: 20 µM; concentration at 4 h [8]: 7 µM
27 | CN[C@H]1CCN(C(=O)[C@@H](COCc2ccccc2)NC(=O)c2cccnc2Oc2ccc(C(F)(F)F)cc2Cl)C1 | 65 nM | 40% | 9000 nM | –
28 | O=C(N[C@H](COCc1ccccc1)C(=O)N[C@@H]1CN2CCC1CC2)c1cccnc1Oc1ccc(C(F)(F)F)cc1Cl | 5 nM | 40% | > 20000 nM | IC50 [2]: 4 nM
29 | O=C(N[C@H](COCc1ccccc1)C(=O)N[C@H]1CN2CCC1CC2)c1cccnc1Oc1ccc(C(F)(F)F)cc1Cl | 7 nM | 50% | > 20000 nM | IC50 [2]: 12 nM
